Calls of active or inactive are those of the source. No cut-off for these calls is given here.
Key:
Assay type in all cases: functional, cell-based
Settings in all cases: time <= 14.0 day
KMS-12-BM = test: Antiproliferative activity against human KMS-12-BM cells treated upto 14 days with replacement of fresh medium containing drug every 3 to 4 days by cell counting kit-8 method
Method in brief: (§1)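 Screen of histone methylation modifier inhibitors: myeloma cells seeded at 3 × 10^4 to 1 × 10^5 cells/well, exposed to 1 μM inhibitor or DMSO for up to 14 days. Viability read by CCK-8 absorbance at early (days 3-4) and late (days 11-14) time points, normalized to DMSO; means of 5 replications, SEM, unpaired two-sided t-test.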

MM1.S = test: Antiproliferative activity against human MM1.S cells treated upto 14 days with replacement of fresh medium containing drug every 3 to 4 days by cell counting kit-8 method; method in brief: as §1
KMS-12-PE = test: Antiproliferative activity against human KMS-12-PE cells treated upto 14 days with replacement of fresh medium containing drug every 3 to 4 days by cell counting kit-8 method
Method in brief: (§2)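 Screen of histone methylation modifier inhibitors in 6-well plates at 3 × 10^4 to 1 × 10^5 cells/well. Drug at 1 μM or DMSO for up to 14 days, with medium and drug refreshed every 3-4 days. CCK-8 read on days 3-4 and 11-14. Values normalized to DMSO; mean of 5 replications ± SEM; unpaired two-sided t-test.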

RPMI-8226 = test: Antiproliferative activity against human RPMI-8226 cells treated upto 14 days with replacement of fresh medium containing drug every 3 to 4 days by cell counting kit-8 method; method in brief: as §2
U-266 = test: Antiproliferative activity against human […] cells treated upto 14 days with replacement of fresh medium containing drug every 3 to 4 days by cell counting kit-8 method; method in brief: as §2

SMILES: N[C@@H]1C[C@H]1c1cc(F)cc(F)c1OCc1ccccc1
- Activity (KMS-12-BM): inactive
- Activity (MM1.S): inactive

SMILES: COc1cc2c(NC3CCN(C(C)C)CC3)nc(C3CCCCC3)nc2cc1OCCCN1CCCC1
- Activity (KMS-12-PE): inactive

SMILES: O=C(O)c1ccc(CN2CCC(CN[C@@H]3C[C@H]3c3ccccc3)CC2)cc1
- Activity (RPMI-8226): inactive
- Activity (U-266): inactive

SMILES: CC[C@H](C)n1cc(C)c2c(C(=O)NCc3c(C)cc(C)[nH]c3=O)cc(-c3ccc(N4CCNCC4)nc3)cc21
- Activity (KMS-12-PE): inactive

Reference: ChEMBL document CHEMBL5712901, “DOT1L inhibition blocks multiple myeloma cell proliferation by suppressing IRF4-MYC signaling” (2019)
